Reference: publication PMC4254804 (Nature communications, 2014)

Biological target: TopBP1 (Homo sapiens, UniProt Q92547)
Assay type: biochemical
Procedure, shortened: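 E. coli BL21-expressed (0.1 mM IPTG) TopBP1-BRCT7/8, GST cleaved off with PreScission, 2 μg preincubated with compound in NETN-A (50 mM NaCl, 1 mM EDTA, 20 mM Tris, 0.5% NP-40), 3 h, 4°C, rotating. Then 2 μg biotin-pS1159 peptide (non-phospho peptide control; streptavidin-Sepharose) or GST-p53-DBD (GST control; glutathione-Sepharose) added, 3 h, 4°C. Six NETN-B washes; SDS-PAGE, anti-TopBP1 immunoblot.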

TopBP1, sequence (Q92547 1264-1493 limits assumed): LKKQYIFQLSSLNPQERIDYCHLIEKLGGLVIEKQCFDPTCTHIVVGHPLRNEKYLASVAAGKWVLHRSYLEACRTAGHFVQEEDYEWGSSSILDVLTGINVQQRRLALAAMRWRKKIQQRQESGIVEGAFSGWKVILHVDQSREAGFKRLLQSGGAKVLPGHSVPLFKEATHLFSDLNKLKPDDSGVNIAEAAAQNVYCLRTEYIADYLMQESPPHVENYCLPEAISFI

- Pulldown competition with purified proteins: biotin-pS1159 peptide streptavidin: submicromolar
SMILES: O=C(O)CN(CC(=O)O)Cc1cc2c(cc1O)Oc1cc(O)c(CN(CC(=O)O)CC(=O)O)cc1C21OC(=O)c2ccccc21 [calcein]
